Test results taken from PubChem BioAssay AID504382 (The Scripps Research Institute Molecular Screening Center, 2011).
Hit rate of the full screen: of about 2,500 compounds, about 460 (18%) were called active.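 Rule for the calls: active = mean activation above a cutoff of low control average plus 3 SD from the earlier screen (cut at about 12% in these data); inactive = the rest.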 These entries were drawn from the full list.

Test: IANBD-channel fluorescence artefacts in buffer – biochemical, artefact control for cardiac RTF calcium sensitizer project, confirmation (AID 504382)
Settings: IANBD fluorescence interference counterscreen, EC20 Ca2+, at 7.2 µM, stronger effect = higher value, scaled: EC20 calcium 0, EC100 calcium 100
Outline: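 timing = compound incubation 15 min at 25 °C before fluorescence reading | technique = fluorescence at 480 nm excitation, 540 nm emission | evaluation = interference relative to controls | replication = triplicate wells per compound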

| SMILES | fluorescence artifact activation |
| --- | --- |
| CC(C)C(C(=O)O)N1C(=O)/C(=C/c2cccn2C)SC1=S (centres undefined) | 12.3% (active) |
| CCOc1c2ccc(C(=O)NCCc3cccs3)cc2nn1CC | 0.58% (inactive) |
| CCSc1nnc(-c2sc3nnc(-c4ccccc4)c(-c4ccccc4)c3c2N)o1 | 0.15% (inactive) |
| COC(=O)c1ccccc1NC(=O)[C@@H]1CCC(=O)N1C1OC(=O)c2c1ccc(OC)c2OC (some centres undefined) | 0.09% (inactive) |
| O=C([O-])c1ccccc1-[n+]1c(-c2ccccc2)cc(-c2ccccc2)cc1-c1ccccc1 | 0% (inactive) |
| O=C(CCC1CCCN(C(=O)C2=CCCC2)C1)N1CCN(c2ccccn2)CC1 (centres undefined) | -0.04% (inactive) |
| CC1CCCCC1NS(=O)(=O)CCNC(=O)c1ccccc1 (centres undefined) | -0.01% (inactive) |
| O=C1S/C(=C\c2ccc(N3CCOCC3)o2)C(=O)N1c1ccccc1 | 22.4% (active) |
| CCn1c(NC(=O)Nc2cccc(C)c2C)cc2sccc21 | 0.08% (inactive) |
| CCOc1cc(/C=C(\C#N)c2nc(-c3cccs3)c(NC(C)=O)s2)ccc1O | -0.03% (inactive) |
| CC1=C/C(=C\C=C(C#N)C#N)N(C)c2ccccc21 | 0.3% (inactive) |
| COc1ccc(S(=O)(=O)N2CCC(C(=O)NC(C)CCc3ccccc3)CC2)cc1 (centres undefined) | -0.01% (inactive) |
| N#C/C(=C\N1CCN(Cc2ccc3c(c2)OCO3)CC1)c1nc2ccccc2s1 | 7.04% (inactive) |
| CC(C)(C)OC(=O)N1CCC(Cc2cc(-c3cccnc3)no2)(C(=O)O)CC1 | 3.74% (inactive) |
| COc1ccc(-c2cc3ncc(-c4ccccc4)c(N)n3n2)cc1 | 1.7% (inactive) |
| O=C(O)C1CC(O)CN1C(=O)c1ccco1 (centres undefined) | 0.06% (inactive) |
| Cc1cc(S(=O)(=O)Nc2c(C)nn(C)c2C)c(Cl)cc1Cl | 0.08% (inactive) |
| CN(C)c1ccc(/C=C/c2nc3ccccc3c(=O)[nH]2)cc1 | 0.27% (inactive) |
| Cc1ccc(C)c(C(=O)CCC(=O)NCc2ccc(Cl)cc2)c1 | 0.14% (inactive) |
| CCC(/C=C1\Oc2ccc(OC)cc2N1C)=C\c1sc2ccccc2[n+]1CCCS(=O)(=O)[O-] | 4.9% (inactive) |

| SMILES | fluorescence artifact activation |
| --- | --- |
| CCCN1CC=C2C(C#N)=C(N)C(C#N)(C#N)C(c3cccc(OC)c3OC)C2C1 (centres undefined) | 0.1% (inactive) |
| CCOC(=O)c1cnc2c(C)c(Cl)ccc2c1N1CCOCC1 | 28.3% (active) |
| CCCCN=C1N/C(=C\c2ccco2)C(=O)N1c1ccccc1 | 78.2% (active) |
| Cc1cc(C)nc(NC(=O)c2ccc(Cl)c(Cl)c2)n1 | 0.33% (inactive) |
| COc1ccc(NC(=O)/C(C#N)=C\c2ccc(N3CCOCC3)o2)cc1 | 8.28% (inactive) |
| COc1ccc(C2C(C(C)=O)=C(C)N=c3s/c(=C\c4cc(C)n(C)c4C)c(=O)n32)c(OC)c1 (centres undefined) | 4.81% (inactive) |
| O=c1[nH]c2ccc(N=Cc3c(O)ccc4cc(Br)ccc34)cc2[nH]1 | -0.04% (inactive) |
| O=C(c1ccccc1)c1ccccc1C(=O)c1ccccc1 | 0.23% (inactive) |
| COc1cc(/C=C/C(=O)CC(=O)/C=C/c2ccc(O)c(OC)c2)ccc1O | 0.15% (inactive) |
| CN(C)c1ccc(/C=C(/C(=O)c2ccc(Cl)cc2Cl)n2cncn2)cc1 | -0.05% (inactive) |
| CN(C)c1ccc(/C=C/C(=O)c2c(O)c3ccccc3oc2=O)cc1 | 1.4% (inactive) |
| COC(=O)c1ccc(CS(=O)(=O)c2ccc(F)cc2)o1 | 0.08% (inactive) |
| CCN(CC)c1ccc(C=Nc2cc(C)ccc2C)c(O)c1 | 1.34% (inactive) |
| COc1cc(C2C3CN(C)CC=C3C(C#N)=C(N)C2(C#N)C#N)ccc1OC(C)C (centres undefined) | 16.8% (active) |
| O=C(N1CCOCC1)N1CCC(n2nnc3ccccc32)CC1 | 0.06% (inactive) |
| C/C(=N/Nc1ccnc2cc(Cl)ccc12)c1ccc(N)cc1 | 2.55% (inactive) |
| COCCNC(=O)[C@H]1C[C@@H]1[C@H](NP(=O)(c1ccccc1)c1ccccc1)c1ccccc1 | 1400% (active) |
| COc1cc(/C=C/C(=O)c2ccc3c(c2)OCO3)cc(Cl)c1O | 1.66% (inactive) |
| Cc1ccc(-c2nc(C)sc2CC(=O)O)cc1 | 14.7% (active) |
| CCOC(=O)/C(C#N)=N\Nc1cc(Cl)ccc1OC | 0.07% (inactive) |

| SMILES | fluorescence artifact activation |
| --- | --- |
| Cn1ncc(Cl)c1C(=O)Nc1cccc(Cl)c1 | 0.09% (inactive) |
| Cc1ccc(C2C(C#N)=C(N)SC(N)=C2C#N)cc1 | 0.33% (inactive) |
| CN1C(=O)/C(=C\c2ccc(N(C)C)cc2)OC1=S | 57.7% (active) |
| O=C1CCC[C@@H]2Cc3nc4ccc(O)cc4cc3[C@@H]3CCN1[C@H]23 | 1.03% (inactive) |
| Cc1ccc(C(=O)Nc2ccc3c(c2)ncn3C)cc1 | 2.41% (inactive) |
| COC(=O)C1=C(CSc2nc3c(cc2C#N)CN(C)CC3)OC(N)=C(C#N)C1c1ccccc1F (centres undefined) | 3.38% (inactive) |
| CC(=O)c1ccc2c(c1)c(C#N)c1ccccc1[n+]2[O-] | 57.1% (active) |
| Cc1ccc(Cl)c(NC(=O)CN(C)CC(=O)Nc2ccc(F)c(F)c2F)c1Cl | 0.02% (inactive) |
| CN1CC=C2C(C#N)=C(N)C(C#N)(C#N)[C@H](c3cccs3)[C@H]2C1 | 0.05% (inactive) |
| COc1ccc(NC(=O)CCN2CC(C)OC(C)C2)c(OC)c1 (centres undefined) | 0.05% (inactive) |
| O=C(O)CN1C(=O)c2cccc3c(Br)ccc1c23 | 53.6% (active) |
| N=c1oc2c3c4c(cc2cc1C(=O)Nc1ccccc1)CCCN4CCC3 | 4.85% (inactive) |
| CCN1CCN(Cc2c(O)ccc3c2O/C(=C\c2ccc(C)cc2)C3=O)CC1 | 0.17% (inactive) |
| O=C1c2cccc3c(N4CCCCC4)ccc(c23)C(=O)N1c1ccccc1O | -0.03% (inactive) |
| CCOC(=O)C(C)(C)Sc1nc2c(cnn2-c2ccc(Cl)cc2)c(=O)[nH]1 | 71.5% (active) |
| O=[n+]1c2c(n([O-])c3cc(F)c(N4CCCC4)cc31)CCCC2 | 50.2% (active) |
| COCCNC(=O)C(c1ccc(C)o1)N(Cc1ccc(F)cc1)C(=O)Cn1nnc2ccccc21 (centres undefined) | 0.43% (inactive) |
| CC1(C)CC2CC(C)(CN2CC(=O)C(C#N)c2ccccc2)C1 (centres undefined) | 0.12% (inactive) |
| Cc1ccc([C@@H]2C3COCC=C3C(C#N)=C(N)C2(C#N)C#N)o1 (some centres undefined) | 0.32% (inactive) |
